Data set [1] can be described thus: Cytotoxicity against human WI38 cells up to 5 uM after 72 hrs by Alamar Blue assay. The class given is cell-based. The conditions noted are these: wi-38, 72 h. Put shortly: (§1)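 In vitro cytotoxicity was read by the colorimetric resazurin (AlamarBlue) assay of cell viability. The panel covered human non-small cell lung NCI-H460, CNS glioma SF-268, breast MCF-7, metastatic breast adenocarcinoma MDA-MB-231, metastatic prostate adenocarcinoma PC-3M and neuroblastoma CHP-100 cancer lines, plus normal human lung fibroblast WI-38 cells.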
(In general: The colour change of resazurin is a common sign of viable cells or microbes.)

In data set [2] the test system is MDA-MB-231. As to the kind of experiment: Cytotoxicity against human MDA-MB-231 cells up to 5 uM after 72 hrs by Alamar Blue assay. The class given is functional, cell-based. Summed up:
as §1

Data set [3] has as its system MCF7. In words: Cytotoxicity against human MCF7 cells up to 5 uM after 72 hrs by Alamar Blue assay. The data set is classed as functional, cell-based. Put shortly:
as §1

Data set [4] concerns PC-3M. As to the kind of experiment: Cytotoxicity against human PC3M cells up to 5 uM after 72 hrs by Alamar Blue assay. The class given is functional, cell-based. Summed up:
as §1

The subject of data set [5] is SF-268. In words: Cytotoxicity against human SF268 cells up to 5 uM after 72 hrs by Alamar Blue assay. The class given is functional, cell-based. Put shortly: as §1
Data set [6] relates to NCI-H460. In words: Cytotoxicity against human NCI-H460 cells up to 5 uM after 72 hrs by Alamar Blue assay. The data set is classed as functional, cell-based. Summed up:
as §1

The test system of data set [7] is CHP100. As to the kind of experiment: Cytotoxicity against human CHP100 cells up to 5 uM after 72 hrs by Alamar Blue assay. The data set is classed as functional, cell-based. Put shortly:
as §1

For data set [8], the system named is MCF7. As to the kind of experiment: Cytotoxicity against human MCF7 cells after 72 hrs by Alamar Blue assay. The data set is classed as functional, cell-based. Summed up: (§2)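 Resazurin-based colorimetric cell viability read-out on human cancer cells (MCF-7 breast; PC-3M metastatic prostate adenocarcinoma), run in vitro in a panel that also included normal human lung fibroblast WI-38 cells.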

Data set [9] can be described thus: Cytotoxicity against human PC3M cells after 72 hrs by Alamar Blue assay. The class given is functional, cell-based, PC-3M. Summed up:
as §2

Data set [10] relates to MDA-MB-231. In words: Cytotoxicity against human MDA-MB-231 cells after 72 hrs by Alamar Blue assay. The class given is functional, cell-based. Summed up: as §1
For data set [11], the system named is SF-268. As to the kind of experiment: Cytotoxicity against human SF268 cells after 72 hrs by Alamar Blue assay. The class given is functional, cell-based. Put shortly: as §1
In data set [12] the test system is NCI-H460. In words: Cytotoxicity against human NCI-H460 cells after 72 hrs by Alamar Blue assay. The data set is classed as functional, cell-based. Summed up: as §1
A short description of data set [13]: Cytotoxicity against human CHP100 cells after 72 hrs by Alamar Blue assay. The class given is functional, cell-based. The conditions noted are these: CHP100, 72 h. Put shortly: as §1
Data set [14] can be described thus: Cytotoxicity against human WI38 cells after 72 hrs by Alamar Blue assay. The data set is classed as cell-based. The conditions noted are these: WI-38, 72 h. Summed up:
as §1

Each structure is given as a SMILES string. Calls of active or inactive are those of the source. No cut-off for these calls is given here.

As for `CC(C)=CCC[C@@]1(C(=O)O)[C@H]2C/C=C(\C)CC/C=C(\C)CC[C@H]1[C@@H](C=O)CC2`, the Activity entry in [1] is “Non-toxic”. The outcome in data set [2], in [3], in data set [4], in data set [5], in [6] and in data set [7] was inactive.

As usually defined, the IC50 is the concentration that gives 50% inhibition. A low value points to greater potency in that assay. For the molecule `COc1cc2c(c3oc4cccc(O)c4c(=O)c13)[C@@H]1C=CO[C@@H]1O2` [STERIGMATOCYSTIN], the IC50 came out at 3630 nM in data set [8] (mcf7); 3230 nM in data set [9] (pc-3m); 2750 nM in [10] (mda-mb-231); 2960 nM in data set [11] (sf-268); 3410 nM in data set [12] (nci-h460).

For `CC(C)=CCC[C@@]1(C(=O)O)[C@H]2C/C=C(\C)CC/C=C(\C)CC[C@H]1[C@H](C=O)CC2`, in [1], the Activity entry is “Non-toxic”. Besides, the outcome in [2], in [3], in data set [4], in [5], in data set [6] and in data set [7] was inactive.

Consider `CC(C)=CCC[C@@]1(C(=O)O)[C@@H]2CC=C(CO)[C@@H]1CC/C(C)=C/CC/C(C)=C/C2`, for which, in data set [1], the Activity result is reported as “Non-toxic”. In addition, the outcome in data set [2], in [3], in data set [4], in [5], in data set [6] and in [7] was inactive.

As for `COc1cccc2c1C(=O)c1c(O)c3c(c(O)c1C2=O)C[C@@](O)(C(=O)CO)C[C@@H]3O[C@H]1C[C@H](N)[C@H](O)[C@H](C)O1` [DOXORUBICIN], the half-maximal inhibitory concentration (IC50) was determined as 790 nM in data set [13]; 270 nM in data set [9] (Homo sapiens, PC-3M, 72 h); 680 nM in [10] (Homo sapiens, MDA-MB-231, 72 h); 310 nM in [11] (Homo sapiens, SF-268, 72 h); 50 nM in data set [12] (Homo sapiens, NCI-H460, 72 h).

For the molecule `COc1ccc(C(=O)O[C@H]2C=COC=C3C[C@]45SSSS[C@](Cc6ccc(O)cc6)(C(=O)N4[C@@H]32)N(C)C5=O)cc1O`, the IC50 in data set [8] (Homo sapiens, MCF7, 72 h) amounted to 140 nM; in data set [13], 100 nM; in [9] (Homo sapiens, PC-3M, 72 h) it was 170 nM; in data set [14] it was 240 nM; in data set [10] (Homo sapiens, MDA-MB-231, 72 h) it was 60 nM; in data set [11] (Homo sapiens, SF-268, 72 h), 60 nM. The midpoint of inhibition in [12] (Homo sapiens, NCI-H460, 72 h), the IC50, lay at 150 nM.

For `CC(C)=CCC[C@@]1(C=O)[C@H]2C/C=C(\C)CC/C=C(\C)CC[C@H]1[C@@]1(CC2)CO1`, in [1], the Activity entry is on record as “Non-toxic”. Also, the outcome in data set [2], in data set [3], in data set [4], in [5], in data set [6] and in data set [7] was inactive.

On to `CC(C)=CCC[C@@]1(C(=O)O)[C@H]2C/C=C(\C)CC/C=C(\C)CC[C@H]1[C@@]1(CC2)CO1`, for which the Activity result in data set [1] is listed as “Non-toxic”. Also, the outcome in [2], in data set [3], in data set [4], in data set [5], in data set [6] and in data set [7] was inactive.

Turning to `CC(C)=CCc1ccc2c(c1O)C(=O)c1c(O)cc(C)c3c1C(O2)C(C(C)(C)O)CO3` (stereo unspecified), in [1], the Activity entry was “Non-toxic”. Also, the result in data set [2], in data set [3], in data set [4], in data set [5], in data set [6] and in data set [7] was inactive.

On to `C=C(C)[C@H]1COc2c(C)cc3oc4ccc(CC=C(C)C)c(O)c4c(=O)c3c2[C@H]1O` (relative stereo), for which the Activity entry in [1] was “Non-toxic”. The outcome in data set [2], in data set [3], in [4], in [5], in [6] and in [7] was inactive.
